Bioassay records from PubChem BioAssay.
FGF22 binding: binders of recombinant human FGF22 by thermal shift. activity (Tm shift, normalised), % at 9.99 µM. SYPRO orange fluorescence; percent of sucrose octasulfate shift, DMSO zero. actives 1.5% (n = 340,000). Q9HCT0;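 active means mean Tm shift, scaled 0 neutral to 100 positive control, at about 1.3% or above, every replicate too, limit read from the data; inconclusive means no clear call, values can overlap the other calls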
E-selectin induc: E-selectin induction on HUVECs | P16581 | HUVEC E-selectin immunofluorescence imaging; normalized: neutral wells 0, TNF-alpha wells 100 | activation, % at 7.58 µM | actives 0.37% (n = 260,000) | AID 686992;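 active means mean E-selectin-positive cell signal at least 10% of the positive control, reached in at least 60% of replicates, without over 20% cell loss; inconclusive means no rule given, readout overlaps actives, possibly toxicity-flagged; inactive means the rest, including those meeting only one limit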
Target sequence (P16581 whole entry, looked up): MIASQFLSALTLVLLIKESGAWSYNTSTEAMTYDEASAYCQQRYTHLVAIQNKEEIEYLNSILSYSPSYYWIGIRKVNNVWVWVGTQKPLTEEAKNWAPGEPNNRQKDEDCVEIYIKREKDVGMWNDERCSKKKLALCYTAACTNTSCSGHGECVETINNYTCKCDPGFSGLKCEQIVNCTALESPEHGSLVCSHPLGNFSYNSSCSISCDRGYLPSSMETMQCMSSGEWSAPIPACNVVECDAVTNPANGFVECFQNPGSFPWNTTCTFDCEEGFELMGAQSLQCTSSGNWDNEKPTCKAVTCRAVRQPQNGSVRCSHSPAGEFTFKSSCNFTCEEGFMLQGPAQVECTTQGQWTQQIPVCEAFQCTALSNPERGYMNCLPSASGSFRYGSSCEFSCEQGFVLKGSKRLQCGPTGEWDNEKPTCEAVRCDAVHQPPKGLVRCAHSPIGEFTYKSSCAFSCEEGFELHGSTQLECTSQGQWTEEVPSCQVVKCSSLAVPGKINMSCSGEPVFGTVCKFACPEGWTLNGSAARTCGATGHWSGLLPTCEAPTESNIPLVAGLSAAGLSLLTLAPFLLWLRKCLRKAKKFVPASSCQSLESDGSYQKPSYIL
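Test system: HUVEC; input: 3,000 HUVEC/well; measured by: immunofluorescence imaging; read-out: % PE-positive cells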
CFTR F508del cor: CFTR F508del correction in bronchial cells | CFBE cells, YFP halide quenching; stimulated with forskolin plus potentiator P3; % fluorescence drop versus neutral controls | actives 0.36% (n = 350,000) | activity (quench increase), % at 7.58 µM;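 active means mean added fluorescence quench of at least 8% versus neutral control, with both replicates also reaching 8%; inconclusive means only one of the mean or replicate conditions met; inactive means mean below 8% and not both replicates reaching 8%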;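 further: cells transiently co-express mutant CFTR-F508del with the halide-sensitive YFP; corrector assay measuring rescue of mutant channel to the surface after 24 h compound exposure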
ERAP1 HTS inh: inhibitors of human ERAP1 aminopeptidase; Q9NZ08; recombinant ERAP1, Leu-AMC fluorescence, 60 min; inhibition, % at 10.7 µM; actives 0.15% (n = 340,000);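 active means mean replicate inhibition of at least 30%, or all replicates individually reaching that 30% level; inactive means mean below 30% and not every replicate reaching it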
DENV2 CPE rescue: protects cells from dengue virus 2 cytopathic effect; DENV2-infected cells, cytopathic effect rescue, plate reader; CPE inhibition, % at 9.99 µM; actives 1.7% (n = 350,000); in the data active means CPE inhibition above about 20%, passing the limit was not always enough; inconclusive means no clear call, values can overlap the other calls; tested in BHK-21 cells
Hits are given with their value; 0 = inactive; ? = inconclusive; - = no result given. Sampled rows, rich in hits. Any-hit rate of the full collection: about 3.7%.

SMILES	FGF22 binding	E-selectin induc	CFTR F508del cor	ERAP1 HTS inh	DENV2 CPE rescue
O=C(Nc1cc2c(cc1[N+](=O)[O-])OCCO2)c1cccnc1	43	0	0	0	0
CC(C)NC(=O)N1[C@H](CO)[C@@H](c2ccccc2)C12CN(C(=O)Cc1ccccc1)C2	0	0	0	0	0
CCOC(=O)C1CCN(c2nc(C)cc(C)c2C#N)CC1	0	0	0	0	0
COc1cccc(-c2ccc([C@@H]3[C@H](CO)N(C(=O)C4CC4)C34CN(C(C)=O)C4)cc2)c1	0	0	0	0	0
Nc1ccc2nc(-c3ccc(-c4nc5ccc(N)cc5[nH]4)cc3)[nH]c2c1	0	0	0	0	0
COc1ccccc1NC(=O)N1C[C@H]2[C@@H](c3ccccc31)[C@H](CO)N2Cc1ccccc1F	0	0	0	0	0
CC(=O)N1CC23C=CC(CC2CC12CCCCCC2)O3 (stereo unspecified)	0	35	0	0	0
Cc1cc(C)n2nc(SCc3nnc(SCCCCl)o3)nc2n1	0	-	0	0	0
CC(=O)c1cccc(NC(=O)C2CCCN2S(=O)(=O)c2ccccc2C(F)(F)F)c1 (stereo unspecified)	0	0	0	0	?
FC(F)Oc1ccc(NC(=S)N2CCN(Cc3ccccc3)CC2)cc1	44	-	0	0	0
CC(C)NC(=O)N(C)C[C@@H]1Oc2ncc(C#Cc3ccc(F)cc3)cc2C(=O)N([C@@H](C)CO)C[C@H]1C	0	0	0	0	24.9
CN(C)CC(=O)N1CC(=O)N2[C@@H](CO)[C@H](c3ccc(/C=C/c4ccccc4)cc3)[C@@H]2C1	-	0	0	0	0
CCN(CC)c1ccc(/C=N/NC(=O)Cc2ccc(OC)c(OC)c2)cc1	0	36	0	-	0
O=C(C[C@H]1CC[C@@H](NC(=O)CC2CC2)[C@@H](CO)O1)NCc1ccc(-c2ccccc2)cc1	0	0	0	0	48.0
COc1ccc(S(=O)(=O)N(C)C[C@H]2Oc3ccc(NC(=O)Nc4cccc5ccccc45)cc3CC(=O)N([C@H](C)CO)C[C@@H]2C)cc1	0	?	0	0	0
Cc1ccc(-c2nc(N3CCN(C)CC3)c3ccccc3n2)cc1	0	0	0	0	25
COc1ccc(S(=O)(=O)Nc2ccc3c(c2)CC(=O)N([C@H](C)CO)C[C@H](C)[C@@H](CN(C)C(=O)NC2CCCCC2)O3)cc1	0	53.2	0	0	0
O=c1c([N+](=O)[O-])c(NCCN2CCCCCC2)c2ccccc2n1-c1ccccc1	43	-	0	0	0
O=C(C[C@H]1C=C[C@@H](NC(=O)C2CC2)[C@@H](CO)O1)NCc1ccccc1Cl	0	0	0	0	0
CC(=O)N1Cc2cc(C(=O)NCC(F)(F)F)nc(-c3cccc(-c4cncnc4)c3)c2[C@H]1CCO	0	0	0	0	0
COc1ccc(NC(=O)c2cc(C3CC3)on2)c(OC)c1	0	0	8.2	0	0
CCc1ccccc1NCC(=O)Nc1ccccc1C(=O)OC	44	-	0	0	-
CC(C)NC(=O)Nc1ccc2c(c1)CC(=O)N([C@H](C)CO)C[C@H](C)[C@@H](CN(C)Cc1ccc(C(=O)O)cc1)O2	0	39	0	-	?
C[C@@H]1CN([C@@H](C)CO)C(=O)Cc2cc(NC(=O)Nc3ccc4c(c3)OCO4)ccc2O[C@H]1CN(C)Cc1ccc(Cl)c(Cl)c1	0	0	0	0	0
CCCC#Cc1cnc2c(c1)C(=O)N([C@H](C)CO)C[C@H](C)[C@H](CN(C)C(=O)C1CCOCC1)O2	0	0	0	0	0
CO[C@H]1CN(C)C(=O)c2cc(NS(=O)(=O)c3cccc(Cl)c3)ccc2OC[C@H](C)NC[C@H]1C	0	0	0	0	0
CC=Cc1ccc2n(c1=O)C[C@@H]1[C@@H](CO)[C@H](C(=O)NCC)[C@H]2N1C(=O)Nc1cc(F)ccc1F (mixture of isomers)	0	0	0	0	0
CCC(=O)N1[C@@H]2Cn3c(ccc(-c4ccccc4F)c3=O)[C@H]1[C@@H](C(=O)NC1CCCC1)[C@@H]2CO	0	0	0	0	0
COc1ccc(C(=O)Nc2cc(C(C)=O)c(C)oc2=O)cc1	0	-	0	0	0
